Test results reported in ChEMBL document CHEMBL5674883, “The Heterochromatin Landscape in Migrating Cells and the Importance of H3K27me3 for Associated Transcriptome Alterations” (Cells, 2018).

How the values were obtained:
Assay type in all cases: cell-based
[1] = biological target: Histone-lysine N-methyltransferase EZH2 (Mus musculus) (UniProt Q61188); assay: Inhibition of EZH2 in mouse B16-F1 migrating cells assessed as fold change in H3K27me3-independent regulated Aldoc-mRNA expression at 3 uM measured by ChIP-seq analysis relative to control cells
Procedure, shortened: (§1)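 Confluent B16-F1 cells on fibronectin-coated plates were scratched at multiple sites, washed once with DMEM and left to migrate 3 h in growth medium (37 °C, 7% CO2); unscratched cells served as control. GSK343 (3 µM) was added 3 h before lysis. Poly A mRNA was sequenced (RNA-seq), with 5 replicates for untreated and 3 for treated cells. Differential expression was called by linear model with batch correction, at FDR <0.05 and fold change ≥1.3.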

[2] = biological target: Histone-lysine N-methyltransferase EZH2 (Mus musculus) (UniProt Q61188); assay: Inhibition of EZH2 in mouse B16-F1 migrating cells assessed as fold change in H3K27me3-buffered regulated Paxbp1-mRNA expression at 3 uM measured by […] analysis relative to control cells
Procedure, shortened: (§2)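 Confluent B16-F1 cells on fibronectin-coated plates, cultured at 37 °C and 7% CO2, were scratched at multiple sites to induce migration. They were then held 3 h in growth medium containing 3 µM GSK343, with the inhibitor added 3 h before lysis. Unscratched cells served as controls. Poly A mRNA was analysed by RNA-seq (n=3 GSK343, n=5 controls). Linear models removed batch effects, and buffered genes were those altered only under GSK343 (FDR <0.05, fold change >1.3).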

[3] = biological target: Histone-lysine N-methyltransferase EZH2 (Mus musculus) (UniProt Q61188); assay: Inhibition of EZH2 in mouse B16-F1 migrating cells assessed as fold change in H3K27me3-buffered regulated Rbl1-mRNA expression at 3 uM measured by […] analysis relative to control cells; procedure, shortened: as §2
[4] = biological target: Histone-lysine N-methyltransferase EZH2 (Mus musculus) (UniProt Q61188); assay: Inhibition of EZH2 in mouse B16-F1 migrating cells assessed as fold change in H3K27me3-independent regulated Selenbp1-mRNA expression at 3 uM measured by […] analysis relative to control cells; procedure, shortened: as §1
[5] = biological target: Histone-lysine N-methyltransferase EZH2 (Mus musculus) (UniProt Q61188); assay: Inhibition of EZH2 in mouse B16-F1 migrating cells assessed as fold change in H3K27me3-independent regulated Nr4a3-mRNA expression at 3 uM measured by […] analysis relative to control cells; procedure, shortened: as §1
[6] = biological target: Histone-lysine N-methyltransferase EZH2 (Mus musculus) (UniProt Q61188); assay: Inhibition of EZH2 in mouse B16-F1 migrating cells assessed as fold change in H3K27me3-buffered regulated Dlg4-mRNA expression at 3 uM measured by […] analysis relative to control cells; procedure, shortened: as §2
[7] = biological target: Histone-lysine N-methyltransferase EZH2 (Mus musculus) (UniProt Q61188); assay: Inhibition of EZH2 in mouse B16-F1 migrating cells assessed as fold change in H3K27me3-buffered regulated Foxa1-mRNA expression at 3 uM measured by […] analysis relative to control cells; procedure, shortened: as §2
[8] = biological target: Histone-lysine N-methyltransferase EZH2 (Mus musculus) (UniProt Q61188); assay: Inhibition of EZH2 in mouse B16-F1 migrating cells assessed as fold change in H3K27me3-dependent regulated Id1-mRNA expression at 3 uM measured by […] analysis relative to control cells; procedure, shortened: as §1
[9] = biological target: Histone-lysine N-methyltransferase EZH2 (Mus musculus) (UniProt Q61188); assay: Inhibition of EZH2 in mouse B16-F1 migrating cells assessed as fold change in H3K27me3-buffered regulated A130010J15Rik-mRNA expression at 3 uM measured by […] analysis relative to control cells; procedure, shortened: as §2
[10] = biological target: Histone-lysine N-methyltransferase EZH2 (Mus musculus) (UniProt Q61188); assay: Inhibition of EZH2 in mouse B16-F1 migrating cells assessed as fold change in H3K27me3-buffered regulated Tuba4a-mRNA expression at 3 uM measured by […] analysis relative to control cells; procedure, shortened: as §1
[11] = biological target: Histone-lysine N-methyltransferase EZH2 (Mus musculus) (UniProt Q61188); assay: Inhibition of EZH2 in mouse B16-F1 migrating cells assessed as fold change in H3K27me3-dependent regulated Espnl-mRNA expression at 3 uM measured by […] analysis relative to control cells; procedure, shortened: as §1
[12] = biological target: Histone-lysine N-methyltransferase EZH2 (Mus musculus) (UniProt Q61188); assay: Inhibition of EZH2 in mouse B16-F1 migrating cells assessed as fold change in H3K27me3-independent regulated Eva1a-mRNA expression at 3 uM measured by ChIP-seq analysis relative to control cells; procedure, shortened: as §1
[13] = biological target: Histone-lysine N-methyltransferase EZH2 (Mus musculus) (UniProt Q61188); assay: Inhibition of EZH2 in mouse B16-F1 migrating cells assessed as fold change in H3K27me3-buffered regulated Rhobtb3-mRNA expression at 3 uM measured by […] analysis relative to control cells; procedure, shortened: as §1
[14] = biological target: Histone-lysine N-methyltransferase EZH2 (Mus musculus) (UniProt Q61188); assay: Inhibition of EZH2 in mouse B16-F1 migrating cells assessed as fold change in H3K27me3-buffered regulated Rnf145-mRNA expression at 3 uM measured by […] analysis relative to control cells; procedure, shortened: as §1
[15] = biological target: Histone-lysine N-methyltransferase EZH2 (Mus musculus) (UniProt Q61188); assay: Inhibition of EZH2 in mouse B16-F1 migrating cells assessed as fold change in H3K27me3-buffered regulated Gulp1-mRNA expression at 3 uM measured by […] analysis relative to control cells; procedure, shortened: as §2
[16] = biological target: T1, RNA polymerase II (Mus musculus) (UniProt P08775+Q8CFI7+P97760+A0A3Q4L2S8+Q80UW8+P61219+P62488+Q923G2+P60898+O08740+Q63871+P62876); assay: Inhibition of RNA polymerase II in mouse B16-F1 migrating cells assessed as fold change in Abi1-RNA stability at 0.1 mM measured by […] analysis relative to control cells
[17] = biological target: T1, RNA polymerase II (Mus musculus); assay: Inhibition of RNA polymerase II in mouse B16-F1 migrating cells assessed as fold change in Slc27a3-RNA stability at 0.1 mM measured by […] analysis relative to control cells
[18] = biological target: T1, RNA polymerase II (Mus musculus); assay: Inhibition of RNA polymerase II in mouse B16-F1 migrating cells assessed as fold change in Larp4-RNA stability at 0.1 mM measured by ChIP-seq analysis relative to control cells
[19] = biological target: T1, RNA polymerase II (Mus musculus); assay: Inhibition of RNA polymerase II in mouse B16-F1 migrating cells assessed as fold change in Bcap29-RNA stability at 0.1 mM measured by […] analysis relative to control cells
[20] = biological target: T1, RNA polymerase II (Mus musculus); assay: Inhibition of RNA polymerase II in mouse B16-F1 migrating cells assessed as fold change in Ptbp2-RNA stability at 0.1 mM measured by […] analysis relative to control cells
[21] = biological target: T1, RNA polymerase II (Mus musculus); assay: Inhibition of RNA polymerase II in mouse B16-F1 migrating cells assessed as fold change in Socs5-RNA stability at 0.1 mM measured by […] analysis relative to control cells
[22] = biological target: T1, RNA polymerase II (Mus musculus); assay: Inhibition of RNA polymerase II in mouse B16-F1 migrating cells assessed as fold change in Efcab7-RNA stability at 0.1 mM measured by ChIP-seq analysis relative to control cells
[23] = biological target: T1, RNA polymerase II (Mus musculus); assay: Inhibition of RNA polymerase II in mouse B16-F1 migrating cells assessed as fold change in Eri3-RNA stability at 0.1 mM measured by ChIP-seq analysis relative to control cells
[24] = biological target: T1, RNA polymerase II (Mus musculus); assay: Inhibition of RNA polymerase II in mouse B16-F1 migrating cells assessed as fold change in Otud6b-RNA stability at 0.1 mM measured by […] analysis relative to control cells
[25] = biological target: T1, RNA polymerase II (Mus musculus); assay: Inhibition of RNA polymerase II in mouse B16-F1 migrating cells assessed as fold change in Mbtd1-RNA stability at 0.1 mM measured by ChIP-seq analysis relative to control cells
[26] = biological target: T1, RNA polymerase II (Mus musculus); assay: Inhibition of RNA polymerase II in mouse B16-F1 migrating cells assessed as fold change in Psip1-RNA stability at 0.1 mM measured by […] analysis relative to control cells

Histone-lysine N-methyltransferase EZH2 (Mus musculus), sequence (Q61188 whole entry): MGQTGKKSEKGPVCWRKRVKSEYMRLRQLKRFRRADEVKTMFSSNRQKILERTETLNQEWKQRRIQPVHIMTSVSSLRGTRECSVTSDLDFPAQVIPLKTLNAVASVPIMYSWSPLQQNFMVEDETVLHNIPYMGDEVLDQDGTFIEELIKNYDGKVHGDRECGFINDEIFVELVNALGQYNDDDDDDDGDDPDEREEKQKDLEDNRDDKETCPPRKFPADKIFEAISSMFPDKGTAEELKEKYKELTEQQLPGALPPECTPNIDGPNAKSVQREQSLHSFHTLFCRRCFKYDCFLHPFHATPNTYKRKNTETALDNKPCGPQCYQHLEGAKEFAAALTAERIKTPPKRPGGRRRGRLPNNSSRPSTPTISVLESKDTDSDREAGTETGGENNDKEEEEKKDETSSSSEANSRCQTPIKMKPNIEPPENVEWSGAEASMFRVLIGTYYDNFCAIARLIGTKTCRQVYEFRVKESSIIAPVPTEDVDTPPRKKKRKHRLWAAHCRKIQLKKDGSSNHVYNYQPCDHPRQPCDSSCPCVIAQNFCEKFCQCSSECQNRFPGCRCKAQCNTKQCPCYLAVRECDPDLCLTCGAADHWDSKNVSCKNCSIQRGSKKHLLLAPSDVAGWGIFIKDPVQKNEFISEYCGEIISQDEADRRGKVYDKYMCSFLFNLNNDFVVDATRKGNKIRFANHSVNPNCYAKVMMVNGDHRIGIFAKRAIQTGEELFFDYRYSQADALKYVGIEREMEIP

Compound `CCCc1cc(C)[nH]c(=O)c1CNC(=O)c1cc(-c2ccnc(N3CCN(C)CC3)c2)cc2c1cnn2C(C)C` has a log2FC [1] of 0.69, a log2FC [2] of -0.55 and a log2FC [3] of -0.43. It also gave a log2FC [4] of 1.01, a log2FC [5] of 0.74 and a log2FC [6] of 0.39. The log2FC [7] was -0.77, the log2FC [8] was 0.16 and the log2FC [9] was -0.42. It also gave a log2FC [10] of 0.42, a log2FC [11] of 0.55 and a log2FC [12] of 0.84. The log2FC [13] was -0.62, the log2FC [14] was -0.49 and the log2FC [15] was -0.44.

Work on `OC[C@H]1O[C@@H](n2cnc3cc(Cl)c(Cl)cc32)[C@H](O)[C@@H]1O` yielded a log2FC [16] of -0.62, a log2FC [17] of 0.65 and a log2FC [18] of -0.9. It also gave a log2FC [19] of -0.48, a log2FC [20] of -0.56 and a log2FC [21] of -0.48. The log2FC [22] was -0.79, the log2FC [23] was 0.38 and the log2FC [24] was -0.6. For the same compound, the log2FC [25] was -0.62 and the log2FC [26] was -0.83.
